Assay results published in ChEMBL document CHEMBL3627597, “Synthesis of Fluorine-Containing Phosphodiesterase 10A (PDE10A) Inhibitors and the In Vivo Evaluation of F-18 Labeled PDE10A PET Tracers in Rodent and Nonhuman Primate” (J Med Chem, 2015).

Assays:
[1] = system: Brain; assay: Biodistribution in Sprague-Dawley rat brain at 1.48 to 2.22 MBq, iv measured at 60 mins by gamma counting analysis; assay type: ADME, organism-based; conditions: in vivo, 1 h
In short: (§1)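 Male Sprague-Dawley rats (250 - 400 g), tail-vein injection of 1.48 - 2.22 MBq radiotracer under 2.5% isoflurane in oxygen; n=4 per time point, euthanized at 5, 30 and 60 min p.i. Brain regions obtained by gross dissection; peripheral tissues collected. Samples weighed, gamma-counted against a diluted-injectate standard; %ID/g calculated.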

[2] = system: Bone; assay: Biodistribution in Sprague-Dawley rat bone at 1.48 to 2.22 MBq, iv measured at 5 mins by gamma counting analysis; assay type: ADME, organism-based, Bone element; conditions: in vivo; in short: as §1
[3] = system: Blood; assay: Biodistribution in Sprague-Dawley rat blood at 1.48 to 2.22 MBq, iv measured at 60 mins by gamma counting analysis; assay type: ADME, organism-based; conditions: in vivo, 1 h; in short: as §1
[4] = system: Brain; assay: Biodistribution in Sprague-Dawley rat brain at 1.48 to 2.22 MBq, iv measured at 5 mins by gamma counting analysis; assay type: ADME, organism-based; conditions: in vivo; in short: as §1
[5] = system: Rattus norvegicus; assay: Biodistribution in Sprague-Dawley rat fat tissue at 1.48 to 2.22 MBq, iv measured at 5 mins by gamma counting analysis; assay type: ADME, organism-based, Adipose tissue; conditions: in vivo; in short: as §1
[6] = Ratio of drug level in striatum to cerebellum in Sprague-Dawley rat at 1.48 to 2.22 MBq, iv measured at 5 to 30 mins by gamma counting analysis; assay type: ADME, organism-based; conditions: in vivo
In short: (§2)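 Striatum, cerebellum and cortex obtained by gross dissection from Sprague-Dawley rats (250 - 400 g, n=4 per time point) after tail-vein injection of 1.48 - 2.22 MBq under isoflurane anesthesia. Tissues weighed and gamma-counted with an injectate standard to give %ID/g; ratios taken from striatal versus non-target uptake.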

[7] = system: Brain; assay: Biodistribution in Sprague-Dawley rat brain at 1.48 to 2.22 MBq, iv measured at 30 mins by gamma counting analysis; assay type: ADME, organism-based; conditions: in vivo, 0.5 h; in short: as §1
[8] = system: Kidney; assay: Biodistribution in Sprague-Dawley rat kidney at 1.48 to 2.22 MBq, iv measured at 30 mins by gamma counting analysis; assay type: ADME, organism-based; conditions: in vivo, 0.5 h; in short: as §1
[9] = system: Blood; assay: Biodistribution in Sprague-Dawley rat blood at 1.48 to 2.22 MBq, iv measured at 30 mins by gamma counting analysis; assay type: ADME, organism-based; conditions: in vivo, 0.5 h; in short: as §1
[10] = system: Muscle tissue; assay: Biodistribution in Sprague-Dawley rat muscle at 1.48 to 2.22 MBq, iv measured at 60 mins by gamma counting analysis; assay type: ADME, organism-based; conditions: in vivo, 1 h; in short: as §1
[11] = system: Bone; assay: Biodistribution in Sprague-Dawley rat bone at 1.48 to 2.22 MBq, iv measured at 30 mins by gamma counting analysis; assay type: ADME, organism-based, Bone element; conditions: in vivo, 0.5 h; in short: as §1
[12] = system: Kidney; assay: Biodistribution in Sprague-Dawley rat kidney at 1.48 to 2.22 MBq, iv measured at 5 mins by gamma counting analysis; assay type: ADME, organism-based; conditions: in vivo; in short: as §1
[13] = system: Striatum; assay: Biodistribution in Sprague-Dawley rat striatum at 1.48 to 2.22 MBq, iv measured at 30 mins by gamma counting analysis; assay type: ADME, organism-based; conditions: in vivo, 0.5 h; in short: as §1
[14] = system: Muscle tissue; assay: Biodistribution in Sprague-Dawley rat muscle at 1.48 to 2.22 MBq, iv measured at 30 mins by gamma counting analysis; assay type: ADME, organism-based; conditions: in vivo, 0.5 h; in short: as §1
[15] = system: Rattus norvegicus; assay: Biodistribution in Sprague-Dawley rat fat tissue at 1.48 to 2.22 MBq, iv measured at 60 mins by gamma counting analysis; assay type: ADME, organism-based, Adipose tissue; conditions: in vivo, 1 h; in short: as §1
[16] = system: Nucleic Acid; assay: Ratio of drug level in striatum to cortex in Sprague-Dawley rat at 1.48 to 2.22 MBq, iv measured at 5 to 30 mins by gamma counting analysis; assay type: ADME, organism-based; conditions: in vivo; in short: as §2
[17] = system: Blood; assay: Biodistribution in Sprague-Dawley rat blood at 1.48 to 2.22 MBq, iv measured at 5 mins by gamma counting analysis; assay type: ADME, organism-based; conditions: in vivo; in short: as §1
[18] = system: Liver; assay: Biodistribution in Sprague-Dawley rat liver at 1.48 to 2.22 MBq, iv measured at 5 mins by gamma counting analysis; assay type: ADME, organism-based; conditions: in vivo; in short: as §1
[19] = system: Liver; assay: Biodistribution in Sprague-Dawley rat liver at 1.48 to 2.22 MBq, iv measured at 30 mins by gamma counting analysis; assay type: ADME, organism-based; conditions: in vivo, 0.5 h; in short: as §1
[20] = system: Bone; assay: Biodistribution in Sprague-Dawley rat bone at 1.48 to 2.22 MBq, iv measured at 60 mins by gamma counting analysis; assay type: ADME, organism-based, Bone element; conditions: in vivo, 1 h; in short: as §1
[21] = system: Muscle tissue; assay: Biodistribution in Sprague-Dawley rat muscle at 1.48 to 2.22 MBq, iv measured at 5 mins by gamma counting analysis; assay type: ADME, organism-based; conditions: in vivo; in short: as §1
[22] = system: Kidney; assay: Biodistribution in Sprague-Dawley rat kidney at 1.48 to 2.22 MBq, iv measured at 60 mins by gamma counting analysis; assay type: ADME, organism-based; conditions: in vivo, 1 h; in short: as §1
[23] = system: Rattus norvegicus; assay: Biodistribution in Sprague-Dawley rat fat tissue at 1.48 to 2.22 MBq, iv measured at 30 mins by gamma counting analysis; assay type: ADME, organism-based, Adipose tissue; conditions: in vivo, 0.5 h; in short: as §1
[24] = system: Liver; assay: Biodistribution in Sprague-Dawley rat liver at 1.48 to 2.22 MBq, iv measured at 60 mins by gamma counting analysis; assay type: ADME, organism-based; conditions: in vivo, 1 h; in short: as §1

Row | Compound | Drug uptake [1] [% ID/g] | Drug uptake [2] [% ID/g] | Drug uptake [3] [% ID/g] | Drug uptake [4] [% ID/g] | Drug uptake [5] [% ID/g] | Drug uptake [7] [% ID/g] | Drug uptake [8] [% ID/g] | Drug uptake [9] [% ID/g] | Drug uptake [10] [% ID/g] | Drug uptake [11] [% ID/g] | Drug uptake [12] [% ID/g] | Drug uptake [13] | Drug uptake [14] [% ID/g] | Drug uptake [15] [% ID/g] | Drug uptake [17] [% ID/g] | Drug uptake [18] [% ID/g] | Drug uptake [19] [% ID/g] | Drug uptake [20] [% ID/g] | Drug uptake [21] [% ID/g] | Drug uptake [22] [% ID/g] | other results
1 | Cn1cc(-c2ccncc2)c(-c2ccc(OCc3cc([18F])c4ccccc4n3)cc2)n1 | 0.125 | 0.522 | 0.15 | 0.41 | 0.404 | 0.191 | 1.034 | 0.376 | 0.092 | 4.035 | 1.887 | Active | 0.236 | 0.477 | 0.353 | 6.87 | 3 | 6.3 | 0.339 | 0.533 | Ratio [6]: > 2; Ratio [16]: > 2; Drug uptake [23]: 0.576 % ID/g; Drug uptake [24]: 1.6 % ID/g
2 | Cn1cc(-c2ccncc2)c(-c2ccc(OCc3cc(C[18F])c4ccccc4n3)cc2)n1 | 0.069 | 0.421 | 0.201 | 0.128 | 0.343 | 0.094 | 1.351 | 0.416 | 0.107 | 4.055 | 1.799 | Active | 0.174 | 0.222 | 0.471 | 10.16 | 4.01 | 5.62 | 0.227 | 0.573 | Ratio [6]: > 2; Ratio [16]: > 2; Drug uptake [23]: 0.352 % ID/g; Drug uptake [24]: 3.1 % ID/g
3 | Cn1cc(-c2ccncc2)c(-c2ccc(OCc3cc(CCC[18F])c4ccccc4n3)cc2)n1 | 0.026 | 0.222 | 0.345 | 0.114 | 0.22 | 0.046 | 1.364 | 0.345 | 0.103 | 1.418 | 2.471 | Active | 0.178 | 0.368 | 0.459 | 9.99 | 5.67 | 2.037 | 0.223 | 1.216 | Ratio [6]: > 2; Ratio [16]: > 2; Drug uptake [23]: 0.491 % ID/g; Drug uptake [24]: 6.79 % ID/g
4 | Cn1cc(-c2ccncc2)c(-c2ccc(OCc3cc(COCC[18F])c4ccccc4n3)cc2)n1 | 0.343 | 0.133 | 0.401 | 0.213 | 0.139 | 0.353 | 0.632 | 0.424 | 0.228 | 0.17 | 0.981 | Active | 0.265 | 0.066 | 0.44 | 3.99 | 0.987 | 0.337 | 0.155 | 0.485 | Drug uptake [23]: 0.139 % ID/g; Drug uptake [24]: 0.554 % ID/g
5 | Cn1cc(-c2ccncc2)c(-c2ccc(OCc3cc(OCCOCCOCC[18F])c4ccccc4n3)cc2)n1 | 0.421 | 0.487 | 0.646 | 0.353 | 0.225 | 0.509 | 1.793 | 0.771 | 0.379 | 0.441 | 5.969 | Active | 0.488 | 0.123 | 0.699 | 4.74 | 1.53 | 0.49 | 0.419 | 1.037 | Drug uptake [23]: 0.254 % ID/g; Drug uptake [24]: 0.527 % ID/g
